Results as given in ChEMBL document CHEMBL1144760, “Oxygenated cembranoids from a Formosan soft coral Sinularia gibberosa” (J Nat Prod, 2008).
Activity calls are given as the source filed them. No cut-off for these calls is given here.

Columns and labels:
A549 [1] = assay: Cytotoxicity against human A549 cells by MTT assay; type: functional, cell-based
HepG2 [2] = assay: Cytotoxicity against human HepG2 cells by MTT assay; type: functional, cell-based
MCF7 [3] = assay: Cytotoxicity against human MCF7 cells at 20 ug/mL by MTT assay; type: functional; settings: read-out: GI
MCF7 [4] = assay: Cytotoxicity against human MCF7 cells by MTT assay; type: functional, cell-based
HepG2 [5] = assay: Cytotoxicity against human HepG2 cells at 20 ug/mL by MTT assay; type: functional; settings: read-out: GI
[6] = Cytotoxicity against human MDA-MB-23 cells by MTT assay; type: functional, cell-based
RAW264.7 [7] = assay: Inhibition of LPS-induced COX2 expression in mouse RAW264.7 cells at 10 uM by immunoblot analysis relative to control; type: functional
Procedure, shortened: (§1)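 Murine RAW 264.7 macrophages were grown in DMEM with 10% heat-inactivated FBS at 37 °C and 5% CO2. Test agent (10 µM) was added 5 min before LPS (0.01 µg/mL), followed by 16 h incubation. Lysates were cleared at 20000g, and equal protein was run on SDS-PAGE and PVDF. Blots used anti-iNOS or anti-COX-2 (1:1000, 180 min RT), ECL, and a β-actin reprobe. Densitometry was expressed relative to LPS-alone (100%), as mean ± SEM, n = 6.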

RAW264.7 [8] = assay: Inhibition of LPS-induced iNOS expression in mouse RAW264.7 cells at 10 uM by immunoblot analysis relative to control; type: functional; procedure, shortened: as §1
A549 [9] = assay: Cytotoxicity against human A549 cells at 20 ug/mL by MTT assay; type: functional; settings: read-out: GI
MCF7 [10] = assay: Cytotoxicity against human MCF7 cells at 0.5 ug/mL by MTT assay; type: functional; settings: read-out: GI
HepG2 [11] = assay: Cytotoxicity against human HepG2 cells at 0.5 ug/mL by MTT assay; type: functional; settings: read-out: GI
[12] = Cytotoxicity against human MDA-MB-23 cells at 0.5 ug/mL by MTT assay; type: functional; settings: read-out: GI
A549 [13] = assay: Cytotoxicity against human A549 cells at 0.5 ug/mL by MTT assay; type: functional; settings: read-out: GI

Compound	IC50 (A549 [1]) [µg/mL]	IC50 (HepG2 [2]) [µg/mL]	inhibition of growth at 20 µg/mL (MCF7 [3]) [%]	IC50 (MCF7 [4]) [µg/mL]	inhibition of growth at 20 µg/mL (HepG2 [5]) [%]	IC50 [6] [µg/mL]	Activity (RAW264.7 [7])	Activity (RAW264.7 [8])	COX-2 protein level (% of LPS control) at 10 µM (RAW264.7 [7]) [%]	iNOS protein level (% of LPS control) at 10 µM (RAW264.7 [8]) [%]	inhibition of growth at 20 µg/mL (A549 [9]) [%]	inhibition of growth at 0.5 µg/mL (MCF7 [10]) [%]	inhibition of growth at 0.5 µg/mL (HepG2 [11]) [%]	inhibition of growth at 0.5 µg/mL [12] [%]	inhibition of growth at 0.5 µg/mL (A549 [13]) [%]
CC(=O)O[C@H]1C2=C(C(C)C)C=C(O2)[C@@H](C)CC/C=C(\C)CC[C@@H]2O[C@]21C (relative stereo) [GIBBEROSENE A]	> 20	> 20	41.3	> 20	< 20	> 20									
CC(=O)O[C@H]1C/C(C(C)C)=C/C=C(/C)CC/C=C(\C)CC[C@@H]2O[C@@]12C (relative stereo) [GIBBEROSENE B]	> 20	> 20	21.5	> 20	24	> 20	inactive	inactive							
C/C1=C/C=C(\C(C)C)[C@@H](O)C[C@]2(C)O[C@@H]2CC/C(C)=C/CC1	> 20	> 20	33.4	> 20	45.5	> 20			54	76.2	27.2				
COc1cccc2c1C(=O)c1c(O)c3c(c(O)c1C2=O)C[C@@](O)(C(=O)CO)C[C@@H]3O[C@H]1C[C@H](N)[C@H](O)[C@H](C)O1 [DOXORUBICIN]												51.6	66.9	66.6	73.2
CC(=O)O[C@@H]1/C(C)=C/CC/C(C)=C/[C@H](O)C/C(C)=C\C=C(/C(C)C)[C@H]1OC(C)=O (relative stereo) [GIBBEROSENE F]	> 20	> 20		> 20		> 20									
CC(=O)O[C@@H]1/C(C)=C/C[C@H](O)/C(C)=C/CC/C(C)=C\C=C(/C(C)C)[C@H]1OC(C)=O (relative stereo) [GIBBEROSENE E]	> 20	> 20	21	> 20	31.3	> 20					25.8				
CC(=O)O[C@H]1/C=C(C(C)C)\C=C\[C@@](C)(O)CC/C=C(\C)CC[C@@H]2O[C@@]12C (relative stereo) [GIBBEROSENE D]	> 20	> 20		> 20		> 20									
C/C1=C\CC[C@]2(C)O[C@H]2/C=C(\C(C)C)C[C@H](O)[C@]2(C)O[C@H]2CC1 (relative stereo) [GIBBEROSENE C]	> 20	> 20		> 20		> 20									
C/C1=C/C=C(\C(C)C)CC/C(C)=C/C(O)C/C(C)=C/CC1 (stereo unspecified) [GIBBEROSENE G]	> 20	> 20		> 20	23.3	> 20									
